Test results from ChEMBL document CHEMBL1221233, “4''-O-(omega-Quinolylamino-alkylamino)propionyl derivatives of selected macrolides with the activity against the key erythromycin resistant respiratory pathogens” (2010).
Converted amounts (≈) assume the structure as drawn.

How the values were obtained:
Assay type in all cases: functional
Haemophilus influenzae = assay: Antibacterial activity against Haemophilus influenzae ATCC 49247 by broth microdilution method
Procedure, shortened: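 MIC by broth microdilution following CLSI guidelines, expressed in units of lg/mL. Twofold dilutions prepared in 96-well plates. H. influenzae grown on Mueller-Hinton chocolate agar before testing.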

Streptococcus pyogenes [1] = assay: Antibacterial activity against constitutive MLS resistance sStreptococcus pyogenes 166 GR-Micro by broth microdilution method
Procedure, shortened: (§1)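 MIC by CLSI broth microdilution. In the streptococcal medium, 5% horse serum replaced lysed blood. Compounds were tested as two-fold serial dilutions. Strains were first grown on Columbia agar with 5% sheep blood. The MIC was read as the lowest concentration inhibiting growth.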

Staphylococcus aureus [2] = assay: Antibacterial activity against efflux-mediated macrolide-resistance Staphylococcus aureus PK1 by broth microdilution method
Procedure, shortened: (§2)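 Staphylococci were grown on Mueller-Hinton agar and then tested by CLSI-guideline broth microdilution against two-fold serial dilutions of compound. The result was recorded as the minimum inhibitory concentration.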

Streptococcus pneumoniae [3] = assay: Antibacterial activity against efflux-mediated macrolide-resistance Streptococcus pneumoniae Ci137 by broth microdilution method; procedure, shortened: as §1
Streptococcus pyogenes [4] = assay: Antibacterial activity against efflux-mediated macrolide-resistance Streptococcus pyogenes 2 Finland by broth microdilution method; procedure, shortened: as §1
Staphylococcus aureus [5] = assay: Antibacterial activity against inducible resistance to macrolide, licosamide and streptogramin Staphylococcus aureus 90256 by broth microdilution method; procedure, shortened: as §2
Streptococcus pneumoniae [6] = assay: Antibacterial activity against inducible resistance to macrolide and constitutive resistance to lincosamide Streptococcus pneumoniae 134 GR M by broth microdilution method; procedure, shortened: as §1
Streptococcus pneumoniae [7] = assay: Antibacterial activity against constitutive MLS resistance Streptococcus pneumoniae 58 by broth microdilution method; procedure, shortened: as §1

| Structure (SMILES) | MIC (Haemophilus influenzae) [µg/mL] | MIC (Streptococcus pyogenes [1]) [µg/mL] | MIC (Staphylococcus aureus [2]) [µg/mL] | MIC (Streptococcus pneumoniae [3]) [µg/mL] | MIC (Streptococcus pyogenes [4]) [µg/mL] | MIC (Staphylococcus aureus [5]) [µg/mL] | MIC (Streptococcus pneumoniae [6]) [µg/mL] | MIC (Streptococcus pneumoniae [7]) [µg/mL] |
| --- | --- | --- | --- | --- | --- | --- | --- | --- |
| CC[C@H]1OC(=O)[C@H](C)[C@@H](O[C@H]2C[C@@](C)(OC)[C@@H](OC(=O)CCNCCNc3ccc4c(=O)c(C(=O)O)cn(C)c4c3)[C@H](C)O2)[C@H](C)[C@@H](O[C@@H]2O[C@H](C)C[C@H](N(C)C)[C@H]2O)[C@](C)(O)C[C@@H](C)NC(=O)[C@H](C)[C@@H](O)[C@]1(C)O | 16 (≈ 15 µM) | 0.5 (≈ 0.47 µM) | 4 (≈ 3.76 µM) | 1 (≈ 0.94 µM) | 2 (≈ 1.88 µM) | 32 (≈ 30.1 µM) | 1 (≈ 0.94 µM) | 1 (≈ 0.94 µM) |
| CC[C@H]1OC(=O)[C@H](C)[C@@H](O[C@H]2C[C@@](C)(OC)[C@@H](OC(=O)CCN(C)CCNc3cc4c(cc3F)c(=O)c(C(=O)O)cn4C3CC3)[C@H](C)O2)[C@H](C)[C@@H](O[C@@H]2O[C@H](C)C[C@H](N(C)C)[C@H]2O)[C@](C)(O)C[C@@H](C)CN(C)[C@H](C)[C@@H](O)[C@]1(C)O | 4 (≈ 3.56 µM) | 2 (≈ 1.78 µM) | 1 (≈ 0.891 µM) | ≤ 0.125 | ≤ 0.125 | 2 (≈ 1.78 µM) | 0.25 (≈ 0.223 µM) | 0.25 (≈ 0.223 µM) |
| CC[C@H]1OC(=O)[C@H](C)[C@@H](O[C@H]2C[C@@](C)(OC)[C@@H](OC(=O)CCNCCCCNc3ccc4c(=O)c(C(=O)O)cn(CC)c4c3)[C@H](C)O2)[C@H](C)[C@@H](O[C@@H]2O[C@H](C)C[C@H](N(C)C)[C@H]2O)[C@](C)(O)C[C@@H](C)CN(C)[C@H](C)[C@@H](O)[C@]1(C)O | > 32 | 8 (≈ 7.23 µM) | 4 (≈ 3.62 µM) | 1 (≈ 0.904 µM) | 8 (≈ 7.23 µM) | > 32 | 8 (≈ 7.23 µM) | 2 (≈ 1.81 µM) |
| CC[C@H]1OC(=O)[C@H](C)[C@@H](O[C@H]2C[C@@](C)(OC)[C@@H](OC(=O)CCNCCNc3ccc4c(=O)c(C(=O)O)cn(C)c4c3)[C@H](C)O2)[C@H](C)[C@@H](O[C@@H]2O[C@H](C)C[C@H](N(C)C)[C@H]2O)[C@](C)(O)C[C@@H](C)CN(C)[C@H](C)[C@@H](O)[C@]1(C)O | 8 (≈ 7.52 µM) | ≤ 0.125 | 2 (≈ 1.88 µM) | ≤ 0.125 | ≤ 0.125 | 4 (≈ 3.76 µM) | ≤ 0.125 | ≤ 0.125 |
| CC[C@H]1OC(=O)[C@H](C)[C@@H](O[C@H]2C[C@@](C)(OC)[C@@H](OC(=O)CCN(C)CCNc3cc4c(=O)c(C(=O)OC)cn(C5CC5)c4cc3Cl)[C@H](C)O2)[C@H](C)[C@@H](O[C@@H]2O[C@H](C)C[C@H](N(C)C)[C@H]2O)[C@](C)(O)C[C@@H](C)CN(C)[C@H](C)[C@@H](O)[C@]1(C)O | 8 (≈ 6.94 µM) | 1 (≈ 0.867 µM) | 16 (≈ 13.9 µM) | ≤ 0.125 | ≤ 0.125 | > 64 | 0.5 (≈ 0.434 µM) | 0.5 (≈ 0.434 µM) |
| CC[C@H]1OC(=O)[C@H](C)[C@@H](O[C@H]2C[C@@](C)(OC)[C@@H](OC(=O)CCNCCCNc3cc4c(cc3F)c(=O)c(C(=O)O)cn4C3CC3)[C@H](C)O2)[C@H](C)[C@@H](O[C@@H]2O[C@H](C)C[C@H](N(C)C)[C@H]2O)[C@](C)(O)C[C@@H](C)C(=O)[C@H](C)[C@@H](O)[C@]1(C)O | 8 (≈ 7.22 µM) | 2 (≈ 1.81 µM) | 1 (≈ 0.903 µM) | ≤ 0.125 | ≤ 0.125 | 64 (≈ 57.8 µM) | 2 (≈ 1.81 µM) | 0.25 (≈ 0.226 µM) |
| CC[C@H]1OC(=O)[C@H](C)[C@@H](O[C@H]2C[C@@](C)(OC)[C@@H](OC(=O)CCNCCNc3cc4c(=O)c(C(=O)O)cn(C5CC5)c4cc3Cl)[C@H](C)O2)[C@H](C)[C@@H](O[C@@H]2O[C@H](C)C[C@H](N(C)C)[C@H]2O)[C@](C)(O)C[C@@H](C)CN(C)[C@H](C)[C@H]2OC(=O)O[C@@]21C | 2 (≈ 1.74 µM) | ≤ 0.125 | 0.5 (≈ 0.434 µM) | ≤ 0.125 | ≤ 0.125 | 1 (≈ 0.869 µM) | ≤ 0.125 | ≤ 0.125 |
| CC[C@H]1OC(=O)[C@H](C)[C@@H](O[C@H]2C[C@@](C)(OC)[C@@H](OC(=O)CCNCCNc3cc4c(=O)c(C(=O)O)cn(C5CC5)c4cc3Cl)[C@H](C)O2)[C@H](C)[C@@H](O[C@@H]2O[C@H](C)C[C@H](N(C)C)[C@H]2O)[C@](C)(O)C[C@@H](C)C(=O)[C@H](C)[C@@H](O)[C@]1(C)O | 2 (≈ 1.8 µM) | ≤ 0.125 | 0.5 (≈ 0.451 µM) | ≤ 0.125 | ≤ 0.125 | 4 (≈ 3.6 µM) | ≤ 0.125 | ≤ 0.125 |
| CC[C@H]1OC(=O)[C@H](C)[C@@H](O[C@H]2C[C@@](C)(OC)[C@@H](OC(=O)CCNCCNc3cc4c(=O)c(C(=O)O)cn(C5CC5)c4cc3Cl)[C@H](C)O2)[C@H](C)[C@@H](O[C@@H]2O[C@H](C)C[C@H](N(C)C)[C@H]2O)[C@](C)(O)C[C@@H](C)CN(C)[C@H](C)[C@@H](O)[C@]1(C)O | 1 (≈ 0.889 µM) | ≤ 0.125 | 0.25 (≈ 0.222 µM) | ≤ 0.125 | ≤ 0.125 | 0.5 (≈ 0.445 µM) | ≤ 0.125 | ≤ 0.125 |
| CC[C@H]1OC(=O)[C@H](C)[C@@H](O[C@H]2C[C@@](C)(OC)[C@@H](OC(=O)CCNCCCCNc3ccc4c(=O)c(C(=O)O)cn(C)c4c3)[C@H](C)O2)[C@H](C)[C@@H](O[C@@H]2O[C@H](C)C[C@H](N(C)C)[C@H]2O)[C@](C)(O)C[C@@H](C)C(=O)[C@H](C)[C@@H](O)[C@]1(C)O | > 32 | 16 (≈ 14.9 µM) | 4 (≈ 3.71 µM) | 4 (≈ 3.71 µM) | 0.25 (≈ 0.232 µM) | > 32 | 2 (≈ 1.86 µM) | 4 (≈ 3.71 µM) |
| CC[C@H]1OC(=O)[C@H](C)[C@@H](O[C@H]2C[C@@](C)(OC)[C@@H](OC(=O)CCNCCCCNc3ccc4c(=O)c(C(=O)O)cn(CC)c4c3)[C@H](C)O2)[C@H](C)[C@@H](O[C@@H]2O[C@H](C)C[C@H](N(C)C)[C@H]2O)[C@](C)(O)C[C@@H](C)NC(=O)[C@H](C)[C@@H](O)[C@]1(C)O | > 32 | 32 (≈ 28.9 µM) | 8 (≈ 7.23 µM) | 2 (≈ 1.81 µM) | 8 (≈ 7.23 µM) | > 32 | 8 (≈ 7.23 µM) | 16 (≈ 14.5 µM) |
| CC[C@H]1OC(=O)[C@H](C)[C@@H](O[C@H]2C[C@@](C)(OC)[C@@H](OC(=O)CCNCCNc3cc4c(=O)c(C(=O)OC)cn(C5CC5)c4cc3Cl)[C@H](C)O2)[C@H](C)[C@@H](O[C@@H]2O[C@H](C)C[C@H](N(C)C)[C@H]2O)[C@](C)(O)C[C@@H](C)C(=O)[C@H](C)[C@@H](O)[C@]1(C)O | 2 (≈ 1.78 µM) | 0.125 (≈ 0.111 µM) | 16 (≈ 14.2 µM) | ≤ 0.125 | ≤ 0.125 | > 64 | ≤ 0.125 | ≤ 0.125 |
| CC[C@H]1OC(=O)[C@H](C)[C@@H](O[C@H]2C[C@@](C)(OC)[C@@H](OC(=O)CCN(C)CCNc3ccc4c(c3)c(=O)c(C(=O)O)cn4C3CC3)[C@H](C)O2)[C@H](C)[C@@H](O[C@@H]2O[C@H](C)C[C@H](N(C)C)[C@H]2O)[C@](C)(O)C[C@@H](C)CN(C)[C@H](C)[C@H]2OC(=O)O[C@@]21C | 4 (≈ 3.54 µM) | 0.5 (≈ 0.442 µM) | 1 (≈ 0.885 µM) | ≤ 0.125 | ≤ 0.125 | 8 (≈ 7.08 µM) | 1 (≈ 0.885 µM) | 1 (≈ 0.885 µM) |
| CC[C@H]1OC(=O)[C@H](C)[C@@H](O[C@H]2C[C@@](C)(OC)[C@@H](OC(=O)CCNCCNc3ccc4c(c3)c(=O)c(C(=O)O)cn4C3CC3)[C@H](C)O2)[C@H](C)[C@@H](O[C@@H]2O[C@H](C)C[C@H](N(C)C)[C@H]2O)[C@](C)(O)C[C@@H](C)CN(C)[C@H](C)[C@@H](O)[C@]1(C)O | 4 (≈ 3.67 µM) | ≤ 0.125 | 1 (≈ 0.917 µM) | ≤ 0.125 | ≤ 0.125 | 1 (≈ 0.917 µM) | ≤ 0.125 | ≤ 0.125 |
| CC[C@H]1OC(=O)[C@H](C)[C@@H](O[C@H]2C[C@@](C)(OC)[C@@H](OC(=O)CCNCCNc3cc4c(cc3F)c(=O)c(C(=O)O)cn4C3CC3)[C@H](C)O2)[C@H](C)[C@@H](O[C@@H]2O[C@H](C)C[C@H](N(C)C)[C@H]2O)[C@](C)(O)C[C@@H](C)C(=O)[C@H](C)[C@@H](O)[C@]1(C)O | 8 (≈ 7.32 µM) | 0.5 (≈ 0.457 µM) | 0.5 (≈ 0.457 µM) | ≤ 0.125 | ≤ 0.125 | 4 (≈ 3.66 µM) | 0.25 (≈ 0.229 µM) | ≤ 0.125 |
| CC[C@H]1OC(=O)[C@H](C)[C@@H](O[C@H]2C[C@@](C)(OC)[C@@H](OC(=O)CCNCCNc3ccc4c(=O)c(C(=O)O)cn(C5CC5)c4c3)[C@H](C)O2)[C@H](C)[C@@H](O[C@@H]2O[C@H](C)C[C@H](N(C)C)[C@H]2O)[C@](C)(O)C[C@@H](C)C(=O)[C@H](C)[C@@H](O)[C@]1(C)O | 2 (≈ 1.86 µM) | ≤ 0.125 | 8 (≈ 7.44 µM) | ≤ 0.125 | ≤ 0.125 | 8 (≈ 7.44 µM) | ≤ 0.125 | ≤ 0.125 |
| CC[C@H]1OC(=O)[C@H](C)[C@@H](O[C@H]2C[C@@](C)(OC)[C@@H](OC(=O)CCNCCNc3ccc4c(c3)c(=O)c(C(=O)O)cn4C3CC3)[C@H](C)O2)[C@H](C)[C@@H](O[C@@H]2O[C@H](C)C[C@H](N(C)C)[C@H]2O)[C@](C)(O)C[C@@H](C)C(=O)[C@H](C)[C@@H](O)[C@]1(C)O | 1 (≈ 0.93 µM) | ≤ 0.125 | 8 (≈ 7.44 µM) | ≤ 0.125 | ≤ 0.125 | 4 (≈ 3.72 µM) | ≤ 0.125 | ≤ 0.125 |
